pIC50: −log10 of the molar value.
Legend:
Rattus norvegicus [1] = assay: Antihypertensive activity in spontaneous hypertensive rat assessed as reduction in diastolic blood pressure at 10 mg/kg/day, ip for 14 days (reference value: 175.9 +/-7.3 mmHg); settings: route intraperitoneal
Rattus norvegicus [2] = assay: Effect on diastolic blood pressure in WKY rat at 10 mg/kg/day, ip for 14 days (reference value: 72.6 +/- 4.7 mmHg); settings: in vivo, 336 h
Rattus norvegicus [3] = assay: Antihypertensive activity in spontaneous hypertensive rat assessed as reduction in systolic blood pressure at 20 mg/kg/day, po for 7 days (reference value: 121.2 +/- 4.5 mmHg); type: functional, Artery
How it was run: (§1)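 Male SHR, 13 weeks old, received 20 mg/kg orally once daily for 14 days. Noninvasive tail-cuff plethysmography 4 h post-dose gave systolic pressure, diastolic pressure and heart rate. Measurements were made at baseline and on days 1, 3, 5, 7, 11 and 14. n = 6, mean ± SEM.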

Rattus norvegicus [4] = assay: Effect on heart rate in spontaneous hypertensive rat at 10 mg/kg/day, ip for 7 days (reference value: 419 +/- 11 bpm); settings: in vivo, 168 h
Aorta [5] = assay: Vasorelaxation activity in WKY rat aortic rings with intact endothelium assessed as reduction in phenylephrine-induced contraction; type: functional, tissue-based
How it was run: (§2)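 Isolated thoracic aortic rings from WKY rats were studied by isometric tension recording. Endothelium was judged intact when acetylcholine gave >80% relaxation, and was removed mechanically where stated. Rings were precontracted with a single phenylephrine concentration (10), then exposed to cumulative test concentrations (1–300). DMSO served as control. L-NAME, ZM 241385 (100 nM) or glibenclamide (5 µM) were added 20 min before phenylephrine. IC50 was derived per experiment. n = 6, mean ± SEM.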

Aorta [6] = assay: Vasorelaxation activity in WKY rat aortic rings with denuded endothelium assessed as reduction in phenylephrine-induced contraction in presence of 5 uM KATP channel blocker glibenclamide; type: functional; set-up: scale not given: the % may be the effect or the level left
How it was run: as §2

Rattus norvegicus [7] = assay: Effect on heart rate in spontaneous hypertensive rat at 10 mg/kg/day, ip for 14 days (reference value: 419 +/- 11 bpm); settings: in vivo, 336 h
Rattus norvegicus [8] = assay: Antihypertensive activity in spontaneous hypertensive rat assessed as reduction in systolic blood pressure at 10 mg/kg/day, ip for 14 days (reference value: 226 +/-11 mmHg); settings: route intraperitoneal
Rattus norvegicus [9] = assay: Effect on heart rate in WKY rat at 10 mg/kg/day, ip for 14 days (reference value: 383 +/- 21 bpm); settings: in vivo, 336 h
Rattus norvegicus [10] = assay: Antihypertensive activity in spontaneous hypertensive rat assessed as reduction in systolic blood pressure at 20 mg/kg/day, po for 14 days (reference value: 121.2 +/- 4.5 mmHg); type: functional, Artery
How it was run: as §1

Rattus norvegicus [11] = assay: Effect on systolic blood pressure in WKY rat at 10 mg/kg/day, ip for 14 days (reference value: 121.1 +/- 4.5 mmHg); settings: in vivo, 336 h
Rattus norvegicus [12] = assay: Antihypertensive activity in spontaneous hypertensive rat assessed as reduction in systolic blood pressure at 10 mg/kg/day, ip for 7 days (reference value: 226 +/-11 mmHg); settings: route intraperitoneal
Rattus norvegicus [13] = assay: Effect on heart rate in spontaneous hypertensive rat at 20 mg/kg/day, po for 14 days (reference value: 383 +/- 21 bpm); type: organism-based; set-up: route oral; settings: in vivo, 336 h
How it was run: as §1

[14] = molecular target: T1, Adenosine receptor A3 (Homo sapiens) (UniProt P0DMS8); assay: Displacement of [[125I]AB-MECA from human recombinant A3 receptor expressed in HEK293 cells at 10 uM; type: cell-based
T1 sequence (whole entry): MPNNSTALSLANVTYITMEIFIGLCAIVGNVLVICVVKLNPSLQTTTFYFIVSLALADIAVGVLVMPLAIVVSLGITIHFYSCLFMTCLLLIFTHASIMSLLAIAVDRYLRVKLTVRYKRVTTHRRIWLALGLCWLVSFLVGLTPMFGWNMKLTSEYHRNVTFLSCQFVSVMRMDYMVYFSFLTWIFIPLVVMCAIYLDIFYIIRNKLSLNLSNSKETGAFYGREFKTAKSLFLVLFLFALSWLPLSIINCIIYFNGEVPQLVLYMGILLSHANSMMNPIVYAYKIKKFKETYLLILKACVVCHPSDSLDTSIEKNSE
How it was run: (§3)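 Radioligand competition binding used agonist radioligands at these levels: [3H]CCPA 1 nM for A1, [3H]CGS21680 6 nM for A2A, and [125I]AB-MECA 0.15 nM for A3. Results are expressed as percent inhibition of control specific binding: 100 − (measured specific binding / control specific binding × 100).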

Rattus norvegicus [15] = assay: Antihypertensive activity in spontaneous hypertensive rat assessed as reduction in diastolic blood pressure at 20 mg/kg/day, po for 14 days (reference value: 72.6 +/- 4.7 mmHg); type: functional, Artery
How it was run: as §1

Aorta [16] = assay: Vasorelaxation activity in WKY rat aortic rings with intact endothelium assessed as reduction in phenylephrine-induced contraction in presence of 100 uM NOS inhibitor L-NAME; type: functional; set-up: scale not given: the % may be the effect or the level left
How it was run: as §2

Rattus norvegicus [17] = assay: Effect on heart rate in WKY rat at 10 mg/kg/day, ip for 7 days (reference value: 383 +/- 21 bpm); settings: in vivo, 168 h
Aorta [18] = assay: Vasorelaxation activity in WKY rat aortic rings with intact endothelium assessed as reduction in phenylephrine-induced contraction in presence of 100 nM A2A antagonist ZM241385; type: functional; set-up: scale not given: the % may be the effect or the level left
How it was run: as §2

[19] = molecular target: T2, Adenosine receptor A1 (Homo sapiens) (UniProt P30542); assay: Displacement of [3H]CCPA from human recombinant A1 receptor expressed in CHO cells at 10 uM; type: cell-based
T2 sequence (whole entry): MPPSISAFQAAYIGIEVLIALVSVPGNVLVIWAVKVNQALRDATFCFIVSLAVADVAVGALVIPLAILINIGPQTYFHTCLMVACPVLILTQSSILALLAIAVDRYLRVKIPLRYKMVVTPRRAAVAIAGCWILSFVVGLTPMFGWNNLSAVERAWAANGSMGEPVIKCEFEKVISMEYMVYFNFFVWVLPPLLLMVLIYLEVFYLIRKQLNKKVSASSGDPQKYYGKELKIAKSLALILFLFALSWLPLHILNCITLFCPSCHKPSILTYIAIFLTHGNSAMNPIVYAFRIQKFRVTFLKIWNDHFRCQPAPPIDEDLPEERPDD
How it was run: as §3

Rattus norvegicus [20] = assay: Effect on heart rate in spontaneous hypertensive rat at 20 mg/kg/day, po for 7 days (reference value: 383 +/- 21 bpm); type: organism-based; set-up: route oral; settings: in vivo, 168 h
How it was run: as §1

Rattus norvegicus [21] = assay: Effect on diastolic blood pressure in WKY rat at 10 mg/kg/day, ip for 7 days (reference value: 72.6 +/- 4.7 mmHg); settings: in vivo, 168 h
Rattus norvegicus [22] = assay: Effect on systolic blood pressure in WKY rat at 10 mg/kg/day, ip for 7 days (reference value: 121.1 +/- 4.5 mmHg); settings: in vivo, 168 h
[23] = molecular target: Adenosine receptor A2a (Homo sapiens) (UniProt P29274); assay: Displacement of [3HCGS21680 from human recombinant A2A receptor expressed in HEK293 cells at 10 uM; type: cell-based
How it was run: as §3

Rattus norvegicus [24] = assay: Antihypertensive activity in spontaneous hypertensive rat assessed as reduction in diastolic blood pressure at 10 mg/kg/day, ip for 7 days (reference value: 175.9 +/-7.3 mmHg); settings: route intraperitoneal
Aorta [25] = assay: Vasorelaxation activity in WKY rat aortic rings with denuded endothelium assessed as reduction in phenylephrine-induced contraction relative to untreated control; type: functional; set-up: scale not given: the % may be the effect or the level left
How it was run: as §2

Rattus norvegicus [26] = assay: Antihypertensive activity in spontaneous hypertensive rat assessed as reduction in diastolic blood pressure at 20 mg/kg/day, po for 7 days (reference value: 72.6 +/- 4.7 mmHg); type: functional, Artery
How it was run: as §1

Aorta [27] = assay: Vasorelaxation activity in WKY rat aortic rings with intact endothelium assessed as reduction in phenylephrine-induced contraction relative to untreated control; type: functional; set-up: scale not given: the % may be the effect or the level left
How it was run: as §2

Sequence of Adenosine receptor A2a (Homo sapiens) (P29274 whole entry): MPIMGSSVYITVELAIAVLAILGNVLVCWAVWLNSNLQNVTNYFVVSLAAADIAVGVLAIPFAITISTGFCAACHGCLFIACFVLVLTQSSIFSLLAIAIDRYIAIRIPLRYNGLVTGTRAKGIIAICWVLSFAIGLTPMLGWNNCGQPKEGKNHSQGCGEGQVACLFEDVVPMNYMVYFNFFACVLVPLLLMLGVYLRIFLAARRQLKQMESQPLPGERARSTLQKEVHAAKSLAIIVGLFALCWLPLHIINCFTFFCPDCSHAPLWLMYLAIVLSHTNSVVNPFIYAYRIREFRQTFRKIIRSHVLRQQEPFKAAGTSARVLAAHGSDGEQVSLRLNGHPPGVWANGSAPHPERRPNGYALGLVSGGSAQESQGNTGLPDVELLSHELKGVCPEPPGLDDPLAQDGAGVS

O=C(N/N=C/c1ccc2c(c1)OCO2)c1cccs1
Activity (Rattus norvegicus [1]): 95.5 mmHg
Activity (Rattus norvegicus [2]): 88 mmHg
Activity (Rattus norvegicus [3]): 109 mmHg
Activity (Rattus norvegicus [4]): 376 bpm
Activity (Aorta [5]): Dose-dependent effect
pIC50 (Aorta [5]): 5.16
Activity (Aorta [6]): 3.6%
Activity (Rattus norvegicus [7]): 344.8 bpm
Activity (Rattus norvegicus [8]): 118 mmHg
Activity (Rattus norvegicus [9]): 398 bpm
Activity (Rattus norvegicus [10]): 109 mmHg
Activity (Rattus norvegicus [11]): 109 mmHg
Activity (Rattus norvegicus [12]): 126.2 mmHg
Activity (Rattus norvegicus [13]): 398 bpm
inhibition [14]: 67.5%
Activity (Rattus norvegicus [15]): 88 mmHg
Activity (Aorta [16]): 9.1%
Activity (Rattus norvegicus [17]): 379 bpm
Activity (Aorta [18]): 8.3%
inhibition [19]: 29.1%
Activity (Rattus norvegicus [20]): 379 bpm
Activity (Rattus norvegicus [21]): 79.4 mmHg
Activity (Rattus norvegicus [22]): 109 mmHg
inhibition [23]: 47.5%
Activity (Rattus norvegicus [24]): 106.2 mmHg
Activity (Aorta [25]): 28.4%
Activity (Rattus norvegicus [26]): 79.4 mmHg
Activity (Aorta [27]): 100%

Reference: ChEMBL document CHEMBL2169866, “Antihypertensive profile of 2-thienyl-3,4-methylenedioxybenzoylhydrazone is mediated by activation of the A2A adenosine receptor” (Eur J Med Chem, 2012)
